Key:
[1] = Partition coefficient (logP); assay type: physicochemical; conditions: octanol/water
Opioid receptor [2] = target: T1, Opioid receptor (Rattus norvegicus, UniProt P33533+P34975+P33535); experiment: Inhibition of stereospecific [3H]diprenorphine binding to opioid receptors of rat brain homogenates by 50% in the presence of Na
[3] = In vitro narcotic agonist potency of compound as ratio to normorphine (=1) was assessed in mouse vas deferens; assay type: functional
Mus musculus [4] = species on record: Mus musculus; experiment: Concentration required for antagonistic activity of Met-enkephalin in the mouse vas deferens at the dose ratio of 2.; assay type: functional
Rattus norvegicus [5] = experiment: Antagonistic potency of compound after oral administration in rats; assay type: functional
Method in brief: (§1)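 Rats, 10 animals per dose level. Drugs were given as bases in saline vehicle, sc or orally. Antagonist activity was read in the hot-water tail-flick test. AD50 values were reported with limits.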

Mus musculus [6] = species on record: Mus musculus; experiment: Concentration required for antagonistic activity of normorphine in the mouse vas deferens at the dose ratio of 2.; assay type: functional
Rattus norvegicus [7] = species on record: Rattus norvegicus; experiment: Duration of action of compound was determined at the AD99 dose level in rats; assay type: functional
Method in brief: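 Rats, 10 per dose level; bases in saline vehicle given sc. Antagonism was followed in the hot-water tail-flick test at the AD99 dose, which was extrapolated from AD50 values. Duration of action is given in hours.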

Rattus norvegicus [8] = experiment: (§2) Antagonistic potency of compound after subcutaneous administration in rats; assay type: functional; method in brief: as §1
Rattus norvegicus [9] = experiment: as §2; assay type: functional; remark: listed apart in the source
Opioid receptor [10] = target: T1, Opioid receptor; experiment: Inhibition of stereospecific [3H]diprenorphine binding to opioid receptors of rat brain homogenates by 50% in the absence of Na
Mus musculus [11] = species on record: Mus musculus; experiment: Concentration required for antagonistic activity of Met-enkephalin in the mouse vas deferens at the dose ratio of 2; assay type: functional

| Structure (SMILES) | logP ([1]; read-out: logP) | IC50 (Opioid receptor [2]) [nM] | Potency ratio [3] | Concentration (Mus musculus [4]) [ng/mL] | AD50 (Rattus norvegicus [5]) [mg/kg] | Concentration (Mus musculus [6]) [ng/mL] | Duration (Rattus norvegicus [7]) [h] | AD50 (Rattus norvegicus [8]) [mg/kg] | AD99 (Rattus norvegicus [9]) [mg/kg] | IC50 (Opioid receptor [10]) [nM] | logP [1] | Concentration (Mus musculus [11]) [ng/mL] |
| --- | --- | --- | --- | --- | --- | --- | --- | --- | --- | --- | --- | --- |
| CCO[C@@]12CCC(=O)[C@@H]3Oc4c(O)ccc5c4[C@@]31CCN(CC1CC1)C2C5 | 3.58 | 3.8 | <0.12 | 4.1 | 1.5 | 0.07 | 4 | 0.005 | 0.14 | 8 | – | – |
| C=CCN1CC[C@]23c4c5ccc(O)c4O[C@H]2C(=O)CC[C@@]3(O)[C@H]1C5 [NALOXONE] | 1.91 | – | – | 10.1 | 13 | 0.51 | 3 | 0.023 | 0.1 | – | – | – |
| O=C1CC[C@@]2(O)[C@H]3Cc4ccc(O)c5c4[C@@]2(CCN3CC2CC2)[C@H]1O5 [NALTREXONE] | – | – | – | 9 | 1.35 | 0.165 | 5 | 0.009 | 0.05 | – | 3.047 | – |
| C=CCN1CC[C@]23c4c5ccc(O)c4O[C@H]2C(=O)CC[C@@]3(OC)C1C5 | 2.52 | – | – | – | >30 | 0.46 | 4 | 0.041 | 0.15 | – | – | 7.3 |
| CO[C@@]12CCC(=O)[C@@H]3Oc4c(O)ccc5c4[C@@]31CCN(CC1CC1)[C@@H]2C5 | 3.05 | 16 | <0.063 | 11.5 | 4.4 | 0.26 | 8 | 0.019 | 0.25 | 18 | – | – |
| C=CCN1CC[C@]23c4c5ccc(O)c4O[C@H]2C(=O)CC[C@@]3(OCC)C1C5 | 3.05 | – | – | 7.9 | 3.8 | 0.33 | 6 | 0.034 | 0.14 | – | – | – |

— ChEMBL document CHEMBL1122000 (J Med Chem, 1982)
